Measured values of several laboratories.
Compare with care: the assays were run in different laboratories.
Matrix: PAMPA

SMILES | tested at | time | pH | Papp [×10⁻⁶ cm/s]
Cc1c(S(=O)(=O)N2CCc3[nH]ncc3C2)cc(C(=O)NCc2cccnc2N2CCCC2)n1C | – | – | – | 14.4
C=C(CC(=O)OC)C(=O)OCOC(=O)C(C)(C)C | 10 µM | 4 h | pH 7.4 | > 10
Cc1c(S(=O)(=O)N2CCn3nccc3C2)cc(C(=O)NCc2c(F)ccc3cnn(C)c23)n1C | – | – | – | 25
CCCCCCCCOC(=O)c1ccc(O)cc1 | 5 µM | – | pH 7.4 | 0.73
Cc1[nH]c(C)c(S(=O)(=O)Nc2ccc(C(F)(F)F)c(Cl)c2)c1C(=O)N(C)C | – | – | – | 11
CCCCOC(=O)c1ccc(O)cc1 | 5 µM | – | pH 7.4 | 5.68
O=C(O)c1cc(/N=N/c2ccc(S(=O)(=O)Nc3ccccn3)cc2)ccc1O | – | 4 h | – | 0.077
Cc1c(S(=O)(=O)N2CCC(C)CC2)cc(C(=O)NCc2cccnc2N2CCCC2)n1C | – | – | – | 32.8
C=C(CC(=O)OCOC(=O)OC(C)C)C(=O)OC | 10 µM | 4 h | pH 7.4 | > 10
CCOC(=O)c1ccc(O)cc1 | 5 µM | – | pH 7.4 | 4.72
C=C(CC(=O)OCOC(=O)C(C)(C)C)C(=O)O | 10 µM | 4 h | pH 7.4 | < 1
CCCOC(=O)c1ccc(O)cc1 | 5 µM | – | pH 7.4 | 7.04
C=C(CC(=O)OC)C(=O)OCc1oc(=O)oc1C | 10 µM | 4 h | – | ~15
CCCCCOC(=O)c1ccc(O)cc1 | 5 µM | – | pH 7.4 | 4.28
Cc1c(S(=O)(=O)N2CCn3cccc3C2)cc(C(=O)NCc2cccnc2N2CCCC2)n1C | – | – | – | 27.6
C=C(CC(=O)OCOC(=O)C(C)(C)C)C(=O)OC | 10 µM | 4 h | pH 7.4 | > 10
